Experimental data taken from ChEMBL document CHEMBL1833791, “Synthesis and biological evaluation of α,β-unsaturated lactones as potent immunosuppressive agents” (Bioorg Med Chem Lett, 2011).
Calls of active or inactive are those of the source. The calls are words filed in the database; no cut-off is given here.

What was measured:
Jurkat [1] = test: Immunosuppressive activity in human Jurkat T cells assessed as inhibition of PMA-induced IL-2 production at 10 uM after 13 hrs by ELISA relative to control; assay type: functional
How it was run: (§1)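 Jurkat T lymphocytes at 1 × 10^6 cells/mL were given compound at 1 μM or 10 μM final, then stimulated with 5 nM ionomycin plus 500 nM PMA for 13 h at 37 °C. Cells were spun down and supernatant IL-2 was measured by sandwich ELISA (anti-human IL-2 capture, biotinylated anti-human IL-2 detection). Values are % inhibition versus DMSO negative control, from at least three experiments.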

Jurkat [2] = test: Immunosuppressive activity in human Jurkat T cells assessed as inhibition of PMA-induced IL-2 production at 1 uM after 13 hrs by ELISA relative to control; assay type: functional; how it was run: as §1
Jurkat [3] = test: Immunosuppressive activity in human Jurkat T cells assessed as inhibition of PMA-induced IL-2 production after 13 hrs by ELISA; assay type: functional, cell-based

IC50 (Jurkat [3])	Compound	inhibition at 10 µM (Jurkat [1])	inhibition at 1 µM (Jurkat [2])	inhibition (Jurkat [2])	inhibition (Jurkat [1])
	O=C1C=CCC(c2ccc3ccccc3c2)O1 (centres undefined)	97.2%	37.5%		
	COc1cccc(C2CC=CC(=O)O2)c1 (centres undefined)	90.4%		inactive	
	Cc1ccccc1C1CC=CC(=O)O1 (centres undefined)	86.1%	15.2%		
	O=C1C=CCC(c2ccsc2)O1 (centres undefined)	46.2%		inactive	
	COc1ccc(C2CC=CC(=O)O2)cc1 (centres undefined)	87.2%	39.8%		
	O=C1C=CCC(c2ccnc3ccccc23)O1 (centres undefined)	100%	27.8%		
	Cc1ccc(C2CC=CC(=O)O2)c2ccccc12 (centres undefined)	100%	57.4%		
	Cc1cccc(C2CC=CC(=O)O2)c1 (centres undefined)	64.5%	47.9%		
	O=C1C=CCC(c2cccs2)O1 (centres undefined)	59.6%		inactive	
	O=C1C=CCC(c2cnc3ccccc3c2)O1 (centres undefined)	98.7%	41.5%		
	COc1ccccc1C1CC=CC(=O)O1 (centres undefined)	89.2%	11%		
66.9 nM	O=C1C=CCC(c2cc3ccccc3o2)O1 (centres undefined)	100%	100%		
	O=C1C=CCC(C(c2ccccc2)c2ccccc2)O1 (centres undefined)	89.2%	18.7%		
	O=C1C=CCC(c2ccco2)O1 (centres undefined)	21.7%		inactive	
396 nM	O=C1C=CCC(Cc2ccc3ccccc3c2)O1 (centres undefined)	100%	67.7%		
	O=C1C=CCC(c2ccc(OCc3ccccc3)cc2)O1 (centres undefined)	98.9%	28%		
142 nM	Cc1ccc(C2CC=CC(=O)O2)cc1 (centres undefined)	80.6%	89%		
908 nM	O=C1C=CCC(c2csc3ccccc23)O1 (centres undefined)	100%	77.1%		
	Cc1ccc2ccccc2c1C1CC=CC(=O)O1 (centres undefined)	75.5%	6.4%		
166 nM	O=C1C=CCC(c2ccccc2)O1 (centres undefined)	82.6%	89.7%		
	O=C1C=CCC(c2cccc3ccccc23)O1 (centres undefined)	100%	72.5%		
	O=C1C=CCC(/C=C/c2ccccc2)O1 (centres undefined)	90.1%	12.7%		
	O=C1C=CCC(c2ccoc2)O1 (centres undefined)			inactive	inactive
1570 nM	O=C1C=CCC(CC23CC4CC(CC(C4)C2)C3)O1 (centres undefined)	100%	57.4%		
